pIC50: −log10 of the molar value. Calls of active or inactive are those of the source. The calls are words filed in the database; no cut-off is given here.
Columns and labels:
Saccharomyces cerevisiae [1] = assay: Inhibition of Saccharomyces cerevisiae alpha-glucosidase at 1 mM using […] preincubated for 5 mins followed by substrate addition and measured after 15 mins relative to control; conditions: in the assay text read “p-nitrophenyl alpha-D-glucopyranoside” for “p-nitrophenyl beta-D-glucopyranoside”
Method in brief: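 Single-concentration screen at 1 mM against S. cerevisiae α-glucosidase. p-Nitrophenyl-α-D-glucopyranoside substrate was fixed at 1 mM, well above the Km determined in fixed-time runs, to saturate the enzyme. Inhibition is relative to the negative control, with significance by Student t-test (p < 0.05).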

[2] = Inhibition of Saccharomyces cerevisiae alpha-glucosidase using […] preincubated for 5 mins followed by substrate addition and measured after 15 mins; conditions: in the assay text read “p-nitrophenyl alpha-D-glucopyranoside” for “p-nitrophenyl beta-D-glucopyranoside”
Method in brief: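 S. cerevisiae α-glucosidase with p-nitrophenyl-α-D-glucopyranoside substrate fixed at 1 mM (above Km, saturating). Inhibitor was tested across a 10^-3–10^-9 M range. IC50 was obtained by nonlinear regression of the concentration–inhibition data.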

Alpha glucosidase = Alpha glucosidase (Homo sapiens, UniProt O43451+P10253+P14410+Q2M2H8); assay: Inhibition of alpha-glucosidase (unknown origin) using p-nitrophenyl beta-D-glucopyranoside as substrate measured after 20 mins; type: protein assay
Rattus norvegicus [3] = assay: In vivo inhibition of intestinal maltase-glucoamylase in Wistar rat assessed as reduction in postprandial hyperglycemia at 5 mg/kg, po pretreated for 30 mins followed by maltose challenge and measured after 30 to 120 mins by OMTT; type: functional, organism-based
Method in brief: (§1)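 Male Wistar rats received the test agent per os at the dose in the line, then a 2 g/kg maltose load. Blood glucose was followed after the maltose challenge. n = 5 per group, reported as m ± SEM. Comparisons were by 1-way ANOVA against vehicle and the reference group.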

Rattus norvegicus [4] = assay: In vivo inhibition of intestinal maltase-glucoamylase in Wistar rat assessed as reduction in postprandial hyperglycemia at 2.2 mg/kg, po pretreated for 30 mins followed by maltose challenge and measured after 30 to 120 mins by OMTT; type: functional, organism-based; method in brief: as §1
Saccharomyces cerevisiae [5] = assay: Potency index, ratio of acarbose IC50 to test compound IC50 for Saccharomyces cerevisiae alpha-glucosidase

| inhibition (Saccharomyces cerevisiae [1]) [%] | pIC50 [2] | Structure (SMILES) | other results |
| --- | --- | --- | --- |
| 39.6 |  | C1=C(c2ccccc2)Oc2ccc3ccccc3c2C1c1ccccc1 (configuration not stated) |  |
| 36.1 |  | COc1ccc(C2C=C(c3ccc(O)cc3)Oc3ccc4ccccc4c32)cc1 (configuration not stated) |  |
| 43.7 | < 3.00 | COc1ccc(C2C=C(c3ccccc3)Oc3ccc4ccccc4c32)cc1OC (configuration not stated) |  |
|  |  | Oc1cc(O)c2c(c1)O[C@@H](c1ccc(O)c(O)c1)[C@H](O)C2 [(-)-CATECHIN] | IC50 (Alpha glucosidase): 53.8 µM |
| 55.8 | 3.26 | C[C@H]1O[C@H](O[C@H]2[C@H](O)[C@@H](O)[C@@H](O[C@H]3[C@H](O)[C@@H](O)C(O)O[C@@H]3CO)O[C@@H]2CO)[C@H](O)[C@@H](O)[C@@H]1N[C@H]1C=C(CO)[C@@H](O)[C@H](O)[C@H]1O (some centres not stated) [ACARBOSE] | inhibition (Rattus norvegicus [3]): Active |
| 14.9 |  | Clc1ccc(C2=CC(c3ccc(Cl)cc3)c3c(ccc4ccccc34)O2)cc1 (configuration not stated) |  |
| 19.7 |  | COc1ccc(C2CCc3c(ccc4ccccc34)O2)cc1 (configuration not stated) |  |
| 10.8 |  | C1=C(c2ccccc2)Oc2ccc3ccccc3c2C1 |  |
| 47.6 | 3.05 | Cc1ccc(C2=CC(c3ccc(Cl)cc3)c3c(ccc4ccccc34)O2)cc1 (configuration not stated) |  |
| 69 | 3.02 | Clc1ccc(C2=CC(c3ccccc3)c3ccccc3O2)cc1 (configuration not stated) |  |
| 91.7 | 3.19 | CCc1ccc(C2=CCc3c(ccc4ccccc34)O2)cc1 |  |
| 18.3 |  | Clc1ccc(C2C=C(c3ccccc3)Oc3ccc4ccccc4c32)cc1 (configuration not stated) |  |
| 60.8 | 4.21 | C1=C(c2ccccc2)Oc2ccccc2C1c1ccccc1 (configuration not stated) | inhibition (Rattus norvegicus [4]): Active; Ratio IC50 (Saccharomyces cerevisiae [5]): 9 |
